T cruzi growth-1 = T. cruzi intracellular proliferation inhibitors, primary screen, cell-based, beta-gal Tulahuen parasites, NIH3T3 host, luminescence | AID 624255, 2012 | actives 5.9% (n = 77,000) | T. cruzi beta-gal in NIH3T3, GalScreen luminescence, 90 h | inhibition, % at 8.34 µM;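 active = mean inhibition above about 93%, with at least 55% of replicates each passing it, limit read from the data, passing the limit was not always enough; inconclusive = only one of those two conditions holds; inactive = neither condition holds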
IDH1 mut inh = inhibitors of IDH1 R132H reductase, primary screen, biochemical, plate reader, single point; diaphorase/resazurin fluorescence, 60 min; inhibition, % at 10 µM; AID 624101, 2012; actives 0.18% (n = 70,000); in the data active = inhibition above about 34%; inconclusive = no clear call, values can overlap the other calls; inactive = below about 11%;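 also: 0% = DMSO and 100% = no enzyme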
Target sequence (O75874 whole entry R132H): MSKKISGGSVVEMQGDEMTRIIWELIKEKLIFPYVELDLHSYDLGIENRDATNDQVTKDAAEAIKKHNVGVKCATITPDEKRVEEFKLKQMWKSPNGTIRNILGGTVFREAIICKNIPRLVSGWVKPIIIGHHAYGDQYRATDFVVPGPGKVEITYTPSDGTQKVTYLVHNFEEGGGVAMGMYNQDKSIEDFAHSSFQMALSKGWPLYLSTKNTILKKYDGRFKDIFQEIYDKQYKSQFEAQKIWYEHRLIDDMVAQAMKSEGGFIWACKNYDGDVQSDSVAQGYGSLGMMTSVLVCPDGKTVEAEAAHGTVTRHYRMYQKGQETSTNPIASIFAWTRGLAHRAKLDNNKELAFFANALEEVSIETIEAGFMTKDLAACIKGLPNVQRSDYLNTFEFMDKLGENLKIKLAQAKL
GASC1 inh = inhibitors of GASC-1 (KDM4C) histone demethylase, primary screen, biochemical, single concentration HTS | GST-KDM4C 2-372, H3K9me3 peptide, LANCE TR-FRET | inhibition, % at 12.5 µM | actives 0.15% (n = 96,000);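 active = mean replicate inhibition above about 25%, with at least 55% of replicates also reaching it, limit read from the data, passing the limit was not always enough; inconclusive = only one of those two conditions met; inactive = neither condition met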
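Test system: N-terminal GST-fused human GASC-1 (KDM4C) fragment, residues 2-372; quantity: GASC-1 enzyme at 10 nM final in reaction; dosing: single dose; schedule: 30 min demethylation and 1 h detection at room temperature; signal: LANCE TR-FRET, excitation 340 nm, emissions 618 and 671 nm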
T cruzi growth-2 = T. cruzi intracellular proliferation inhibitors, confirmation, cell-based, NIH3T3 host, beta-gal parasite, luminescence, cherry-pick; actives 72% (n = 5,600); T. cruzi beta-gal in NIH3T3, GalScreen luminescence, 90 h; inhibition, % at 8.35 µM; shares compounds with T cruzi growth-1;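 active = mean replicate inhibition above about 95% and at least 55% of replicates individually reaching it, limit read from the data; inconclusive = only one of the two criteria is met; inactive = neither criterion is met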
T cruzi growth-3 = inhibitors of intracellular T. cruzi replication, confirmation, NIH3T3 host cells, beta-gal parasites, cherry-pick, set 2; shares compounds with T cruzi growth-1; inhibition, % at 2.09 µM; T. cruzi beta-gal in NIH3T3, GalScreen luminescence, 90 h; AID 651740, 2012; actives 21% (n = 5,600);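 active = mean inhibition above about 95%, with at least 55% of replicates also reaching it, limit read from the data; inconclusive = meets just one of the two conditions; inactive = meets neither condition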;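 also: plate controls were neutral control median for no effect and positive control median for full effect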
3T3 cytotox = cytotoxicity in mouse NIH/3T3 fibroblasts, confirmation, cytotoxicity control for T. cruzi proliferation inhibitor project, cell-based, cherry-pick, single point. cytotoxicity (signal decrease), % at 8.35 µM. actives 14% (n = 5,600). NIH/3T3 viability, CellTiter-Glo ATP luminescence, 90 h. shares compounds with T cruzi growth-1;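 active = mean signal decrease across replicates above about 35% based on untreated-well scatter, with enough replicates individually passing, limit read from the data; inconclusive = no rule stated though some were filed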;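 also: 0% = median of neutral control wells and 100% = median of positive control wells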
NIH3T3 tox 2 = NIH/3T3 fibroblast cytotoxicity, confirmation, cytotoxicity control, cell-based, cherry-pick, single point, set 2. NIH/3T3 viability, CellTiter-Glo ATP luminescence, 90 h. actives 56% (n = 5,600). shares compounds with T cruzi growth-1. AID 651744, 2012. inhibition, % at 24.9 µM;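 active = mean loss of cell viability signal at or above a set limit, and enough replicates individually reaching it; inconclusive = meets only the mean limit or only the replicate share; inactive = meets neither condition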;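 also: 0% = median of neutral control wells and 100% = median of positive control wells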
The depositor's hits bear a star; ? = inconclusive; . = no result given; ! = not confirmed by another sample. Only a selection was taken, and hits are over-represented in it overall.

SMILES	T cruzi growth-1	IDH1 mut inh	GASC1 inh	T cruzi growth-2	T cruzi growth-3	3T3 cytotox	NIH3T3 tox 2
CC=Cc1ccc2n(c1=O)C[C@H]1[C@H](CO)[C@@H](C(=O)NCc3ccccc3)[C@@H]2N1C (mixture of isomers)	96*	.	-2	43	19	9	5
C[C@@H]1CN([C@@H](C)CO)C(=O)c2cc(C#CC3CCCC3)cnc2O[C@@H]1CN(C)C(=O)Nc1ccccc1	63	.	-1	.	.	.	.
O=C(N/N=C/C[P+](c1ccccc1)(c1ccccc1)c1ccccc1)c1ccccc1O	.	7	.	.	.	.	.
OC[C@H]1[C@H](c2ccc(-c3ccc(F)cc3)cc2)[C@@H]2CN(Cc3cccnc3)CCCCN12	110*	.	1	114*	91	17	103*
C[C@@H]1CN([C@@H](C)CO)C(=O)c2cc(NS(=O)(=O)c3ccc(Cl)cc3)ccc2O[C@H]1CN(C)S(=O)(=O)c1ccc(Cl)cc1	39	2	0	.	.	.	.
CCCCN1C(=O)[C@H]2Cc3c([nH]c4ccccc34)[C@H](c3ccc(OC)cc3)N2C1=O	.	0	.	.	.	.	.
Cn1c(SCC(=O)Nc2ccccc2Cl)nnc1-c1cccc([N+](=O)[O-])c1	.	0	.	.	.	.	.
C[C@@H]1CCCCO[C@H](CN(C)S(=O)(=O)c2ccc(F)cc2)[C@@H](C)CN([C@H](C)CO)C(=O)c2cc(NS(=O)(=O)c3ccc(F)cc3)ccc2O1	8	11	0	.	.	.	.
OC[C@H]1[C@@H](c2ccc(-c3ccccc3)cc2)[C@H]2CN(CCC(F)(F)F)CCCCN21	89	.	-1	.	.	.	.
CCC(=O)N(C)C[C@H]1Oc2cc(C#CC3CCCCC3)ccc2S(=O)(=O)N([C@H](C)CO)C[C@H]1C	104	-4	-4	.	.	.	.
COc1cc([N+](=O)[O-])ccc1NC(=O)CS(=O)(=O)Cc1ccccc1	.	0	.	.	.	.	.
C[C@H](CO)N1C[C@H](C)[C@H](CN(C)C(=O)Nc2cc(F)ccc2F)Oc2cc(C#CC3CC3)ccc2S1(=O)=O	117*	.	-3	112*	45	4	25
Cc1cccc(S(=O)(=O)N(C)C[C@@H]2OCc3ccccc3-c3c(n(C)c4ccccc34)C(=O)N([C@H](C)CO)C[C@@H]2C)c1	?	.	-4	99*	106*	25	78*
Cc1cccc(-c2ccc([C@H]3[C@H]4CN(S(=O)(=O)c5ccccc5C)CCCCN4[C@H]3CO)cc2)c1	103*	.	-1	106*	92	2	38*
C[C@H]1CN([C@@H](C)CO)S(=O)(=O)c2ccc(/C=C/c3ccccc3)cc2O[C@H]1CN(C)Cc1cncnc1	103*	-2	2	95*	78	57*	46*
Cc1cc(C)nc(NS(=O)(=O)c2ccc(NC(=S)NC(=O)c3ccccc3)cc2)n1	.	1	.	.	.	.	.
CCOc1ccccc1NC(=O)CN1C(=O)c2ccc([N+](=O)[O-])cc2C1=O	.	0	.	.	.	.	.
C[C@@H]1CCCCO[C@H](CN(C)C(=O)C2CCCCC2)[C@H](C)CN([C@@H](C)CO)C(=O)c2cc(NC(=O)C3CCCCC3)ccc2O1	46	-1	-2	.	.	.	.
Cc1nc(-c2ccccc2)sc1-c1nnc(-c2cccc3ccccc23)o1	.	-1	.	.	.	.	.
CCN(CC)C(=O)c1sc(NC(=S)Nc2nc(C)cc(C)n2)c(C(=O)OC)c1C	.	0	.	.	.	.	.
COc1ccc(C#Cc2ccc([C@@H]3[C@H]4CN(C(=O)Nc5ccc(F)cc5)CCCCN4[C@H]3CO)cc2)cc1	1	.	-2	.	.	.	.
C[C@@H]1CCCCO[C@@H](CN(C)C(=O)Nc2ccc(C(F)(F)F)cc2)[C@H](C)CN([C@@H](C)CO)C(=O)c2cc(NC(=O)Nc3ccc(F)cc3)ccc2O1	106*	.	1	101*	103*	-10	3
Cc1ccccc1-c1ccc([C@H]2[C@H](CO)N3CCCCN(C(=O)Nc4cccc(F)c4)C[C@@H]23)cc1	80	.	.	.	.	.	.
COc1ccc(N(CC(=O)Nc2ccc(C)cc2C)S(C)(=O)=O)cc1	.	1	.	.	.	.	.
CCS(=O)(=O)N1CCCCN2[C@H](C1)[C@H](c1ccc(C#Cc3ccccn3)cc1)[C@@H]2CO	96*	.	0	94	54	-2	1
SMILES	T cruzi growth-1	IDH1 mut inh	GASC1 inh	T cruzi growth-2	T cruzi growth-3	3T3 cytotox	NIH3T3 tox 2
Cn1c(=O)c2ccccc2n(CC(=O)Nc2ccccc2[N+](=O)[O-])c1=O	.	0	.	.	.	.	.
C[C@@H]1CN([C@H](C)CO)S(=O)(=O)c2ccc(C#Cc3ccncc3)cc2O[C@H]1CN(C)C(=O)Nc1ccc2c(c1)OCO2	35	.	13	.	.	.	.
C[C@H]1CCCCO[C@H](CN(C)C(=O)Nc2ccc(F)cc2)[C@@H](C)CN([C@@H](C)CO)C(=O)c2cc(NC(=O)Nc3ccc(C(F)(F)F)cc3)ccc2O1	86	.	-2	.	.	.	.
C[C@@H]1CN([C@@H](C)CO)C(=O)CCCn2cc(nn2)CO[C@H]1CN(C)C(=O)C1CC1	?	3	0	48	11	11	15
CCOc1ccc(NC(=O)C(C)n2nc([N+](=O)[O-])c(Br)c2C)cc1 (stereo unspecified)	.	0	.	.	.	.	.
Cc1noc(C)c1S(=O)(=O)N(C)C[C@H]1OCCCC[C@@H](C)Oc2ccc(NC(=O)Nc3ccc4c(c3)OCO4)cc2C(=O)N([C@@H](C)CO)C[C@H]1C	108*	2	-1	105*	25	28	21
Cc1ccccc1-c1nnc(SCC(=O)Nc2ccc(C(C)C)cc2)n1C	.	0	.	.	.	.	.
C[C@H](CO)N1C[C@H](C)[C@@H](CN(C)S(=O)(=O)c2ccc(C#N)cc2)OCc2ccccc2-c2c(n(C)c3ccccc23)C1=O	?	.	-1	112*	71	14	19
COc1ccc(-c2ccc([C@H]3[C@@H](C#N)N(C(=O)NC(C)C)[C@H]3CO)cc2)cc1	98*	.	-3	105*	109*	12	34*
C[C@H](CO)N1C[C@H](C)[C@@H](CN(C)Cc2cccnc2)Oc2cc(-c3cccnc3)ccc2S1(=O)=O	101*!	.	1	67	45	20	64*
COC(=O)C(O)(c1ccc(NC(=S)NC(=O)c2ccc(Cl)cc2Cl)c(OC)c1)C(F)(F)F (stereo unspecified)	.	0	.	.	.	.	.
Cc1ccc(S(=O)(=O)N[C@@H]2CC[C@@H](CCNC(=O)Cc3ccccn3)O[C@H]2CO)cc1	?	0	2	26	18	-3	-21
C[C@@H]1CCCCO[C@@H](CN(C)Cc2ccncc2)[C@H](C)CN([C@@H](C)CO)C(=O)c2cc(NC(=O)Nc3cccc4ccccc34)ccc2O1	106	.	-1	.	.	.	.

Screening results deposited in PubChem by Broad Institute.
